CHRM1 PAM: potentiates human M1 receptor response to acetylcholine; activation, % at 3 µM; AID 588819; CHO-K1 hM1, Fluo-8 calcium fluorescence, ACh EC20; 0% = ACh EC20, 100% = maximal ACh; 0.088% of 360,000 active; in the data active = activation above about 19%, passing the limit was not always enough
CHRM5 PAM: potentiates acetylcholine response at human M5 receptor; P08912; CHO-K1 hM5, Fluo-8 calcium, ACh EC20 PAM; 0% = ACh EC20, 100% = ACh EC100; activation, % at 3 µM; 0.3% of 360,000 active; AID 624038;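 active = activation above the run cutoff, the mean activation of all test compounds plus 3 SD, cut at about 18% in these data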
Target sequence (P08912 whole entry, looked up): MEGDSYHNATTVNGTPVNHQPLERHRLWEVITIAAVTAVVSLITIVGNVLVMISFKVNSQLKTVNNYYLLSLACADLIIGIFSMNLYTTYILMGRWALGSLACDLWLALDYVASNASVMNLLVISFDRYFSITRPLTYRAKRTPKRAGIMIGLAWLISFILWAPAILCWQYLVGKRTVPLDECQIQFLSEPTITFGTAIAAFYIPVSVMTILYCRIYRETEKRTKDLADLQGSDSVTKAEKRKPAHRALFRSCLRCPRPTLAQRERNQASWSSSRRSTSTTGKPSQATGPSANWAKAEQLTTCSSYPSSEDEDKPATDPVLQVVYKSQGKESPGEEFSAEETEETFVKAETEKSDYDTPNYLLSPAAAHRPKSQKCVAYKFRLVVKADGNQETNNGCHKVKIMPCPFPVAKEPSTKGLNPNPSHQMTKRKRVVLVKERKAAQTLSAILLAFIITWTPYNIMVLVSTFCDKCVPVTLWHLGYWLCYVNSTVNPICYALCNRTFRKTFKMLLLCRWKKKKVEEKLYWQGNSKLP
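Assay system – human M5 receptor in CHO-K1 cells · Read-out – % activation, ACh-normalized · Technique – Fluo-8 calcium fluorescence · Dosing – single-point, 3 µM nominal · Incubation – Fluo-8 loading 80 min at 37 °C plus 30 min room temperature · Repeats – singlicate, one well per test compound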
M1 antag: antagonists of human M1 muscarinic receptor; P11229; CHO-K1 hM1, Fluo-8 calcium fluorescence, ACh EC80 antagonist; inhibition, % at 3 µM; 1.3% of 360,000 active; AID 588852;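 active = percent inhibition above its own plate's cutoff, namely the mean of that plate's compound wells plus 3 SD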;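 note: peak over basal fluorescence ratio during 140 s after agonist addition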
M5 antag: antagonists of human muscarinic M5 receptor (CHRM5); AID 624040; CHO-hM5 cells, Fluo-8 calcium fluorescence, ACh EC80; 0.59% of 360,000 active; inhibition, % at 3 µM;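 active = inhibition above a per-plate cutoff, the mean of that plate's test compounds plus 3 SD, cut at about 27% in these data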
M5 ag: CHRM5 agonism in calcium assay. activation, % at 3 µM. CHO-K1 hM5 cells, Fluo-8 calcium fluorescence; 0% DMSO wells, 100% maximal acetylcholine response. P08912. AID 624037. 0.19% of 360,000 active;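 active = activation above the run's mean over test compounds plus 3 SD, cut at about 23% in these data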;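 note: signal is peak over basal fluorescence ratio across the kinetic read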
CHRM1 agonist: human M1 muscarinic receptor agonism; P11229; CHO-K1 hM1, Fluo-8 calcium fluorescence, agonist mode; 0% DMSO, 100% acetylcholine EC100; activation, % at 3 µM; 0.33% of 360,000 active; AID 588814;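 active = activation above the run's mean compound activation plus 3 SD, cut at about 16% in these data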;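 note: peak over basal fluorescence ratio within a 140 s kinetic read after compound addition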
A number is an active result; . = inactive; / = not tested or not shown. Only some compounds are listed: those with a hit (about 2% of all), similar ones and a draw of the others.

SMILES | CHRM1 PAM | CHRM5 PAM | M1 antag | M5 antag | M5 ag | CHRM1 agonist
COC(=O)c1ccc(CN2CCCC(C(=O)c3ccccc3OC)C2)cc1 (stereo not given) | . | . | . | . | . | 27
CC(C)c1cn(CC[C@@H]2CC[C@H](NS(=O)(=O)c3ccc(F)cc3)[C@@H](CO)O2)nn1 | / | . | / | . | . | /
O=C(CSc1nnc(CNC(=O)c2c(F)cccc2F)o1)c1ccc(Cl)cc1 | . | . | . | . | . | .
CN(C)c1ccc(CC(=O)N2CCCC(c3cc(C(=O)Nc4ccc(F)c(Cl)c4)no3)C2)cc1 (stereo not given) | . | . | . | . | . | .
CCSc1nsc(NC(=O)Nc2ccccc2Cl)n1 | . | . | . | . | . | .
CN(C)c1ccc(NC(=S)Nc2ccc3c(c2)c(=O)n(C)n3-c2ccc(C(C)(C)C)cc2)cc1 | . | . | . | . | . | .
Cc1ccc2c(c1)CCCN2CC(=O)Nc1cccc(S(=O)(=O)N2CCCC2)c1 | . | . | 32 | . | . | .
O=C(Nc1ccc(Cl)c(Cl)c1)Nc1ccc(N2CCCC2)c(S(=O)(=O)Nc2ccccc2Cl)c1 | . | . | . | . | . | .
CCOC(=O)c1c(-c2ccccc2)csc1NC(=O)/C(C#N)=C/c1ccc(O)c(OC)c1 | . | . | . | . | . | 17
CCOc1ccc(NCc2cccn2-c2nnc(N3CCC(C(=O)NCCCN4CCCCC4)CC3)s2)cc1 | . | . | 63 | . | . | .
CCC(=O)N1CCN(c2ccc(NC(=O)c3ccco3)cc2Cl)CC1 | . | . | . | . | . | .
COCCNC(=O)c1cc(-c2ccccc2)sc1N | / | . | / | . | . | /
CN(C)CCNc1nc(-c2ccccc2CO)c2sccc2n1 | . | . | 74 | 37 | . | .
Cc1cccc2c1Sc1ccccc1CC2=O | . | . | . | . | . | .
Cc1nc(N)c(C#N)c(-c2cccnc2)c1C | . | 26 | . | . | . | .
CCCCNC(=O)c1cc(-c2ccccc2)sc1N | / | 21 | / | . | . | /
O=[N+]([O-])/C=C\c1ccc(N2CCCC2)c(F)c1 | . | . | 50.7 | 78.0 | 63.6 | 24.3
O=C(CN1CCCC1=O)NC1CCCc2c1cnn2-c1cc(F)cc(F)c1 (stereo not given) | . | 19 | . | . | . | .
O=C(CCN1CCc2ccccc2C1)Nc1ccccc1 | . | 35 | . | . | . | .
Cc1ccccc1-c1nc(NC(C)C)nc2ccsc12 | . | . | . | . | . | .
OC(c1cccc(Cl)c1)c1ncc(-c2ccc(Oc3ccccc3)cc2)[nH]1 (stereo not given) | . | . | . | . | . | .
CC1CC2(CCCCC2)N2C(=O)C(=O)c3cccc1c32 (stereo not given) | . | . | . | . | 63 | 17
COc1ccc(C2CC(c3ccccc3)=NN2c2ccc(C(N)=O)cc2)cc1 (stereo not given) | . | . | . | 30 | . | .
CN(c1ccccc1)S(=O)(=O)c1ccc(C(=O)Nc2cccc(S(=O)(=O)N3CCOCC3)c2)cc1 | . | . | . | . | . | .
Cc1cccc2c(=O)c(C(=O)NCCc3ccccc3)c[nH]c12 | . | . | 30 | . | . | .
SMILES | CHRM1 PAM | CHRM5 PAM | M1 antag | M5 antag | M5 ag | CHRM1 agonist
CCCCOc1ccc(Br)cc1CSC(=N)N | . | . | 26 | 40 | . | .
CCOC(=O)C1CCCN(CC(=O)Nc2cccc(C(C)=O)c2)C1 (stereo not given) | . | . | . | . | . | .
COc1ccc(O)c(/C=N/N2CCCCC2)c1 | . | . | . | . | . | .
O=C(NCc1cc(Cl)cc(Cl)c1)c1ccc2nc(COCCO)[nH]c2c1 | . | . | . | . | . | .
O=C(C1CCC(CNc2nc(=S)[nH]c3ccccc23)CC1)N1CCN(c2ccc(F)cc2)CC1 (stereo not given) | . | . | 32.6 | . | . | .
CCOc1ccc(NC(=O)CNC(=O)c2nn(-c3ccc(OC)cc3)c(=O)c3ccccc23)cc1 | . | . | . | . | . | .
COc1ccc(S(=O)(=O)N[C@H]2CC[C@H](CCNC(=O)c3ccccc3F)O[C@@H]2CO)cc1 | / | . | / | . | . | /
CCCCCCNCC(=O)N1CCC(Cc2ccccc2)CC1 | . | . | 31 | . | . | .
COc1ccccc1C(CNC(=O)c1cccc(S(=O)(=O)Nc2ccc(C)cc2)c1)N(C)C (stereo not given) | . | . | 99 | 99 | . | .
N#Cc1c(-c2ccccc2)c(-c2ccccc2)n(Cc2ccco2)c1NC(=O)c1cccs1 | . | 29.1 | . | . | . | .
Nc1ccc(-c2c3ccc(=O)cc-3oc3cc(O)ccc23)c(C(=O)O)c1 | . | . | . | 42 | 270 | 117
Cc1c2ccccc2cc[n+]1CCCS(=O)(=O)[O-] | . | . | . | . | . | .
CCCCn1nnnc1C1(C)CCC(=O)N1Cc1cccnc1 (stereo not given) | / | . | / | . | . | /
COc1ccccc1N(C)S(=O)(=O)c1ccc(C(=O)Nc2cccc(S(=O)(=O)N3CCOCC3)c2)cc1 | . | . | 38 | . | . | .
COc1ccc(/C(C)=N/N2CCCCC2)c(O)c1 | . | . | . | . | . | 18.1
O=C(Nc1ccccc1C(F)(F)F)N1CCCCCC1 | . | . | . | . | . | .
Cc1ccc(CNc2nc3cc(-c4ccccc4)sc3c(=O)n2C)c(C)c1 | . | . | . | . | . | .
COCC(=O)N(C)CC1CCCN(CCc2ccccc2OC)C1 (stereo not given) | . | . | . | . | . | .
CCn1nnnc1SCC(=O)Nc1ccc(OCc2ccccc2)cc1 | . | 34 | . | . | . | .
S=C(NCc1ccccc1)Nc1ccc(Cl)cc1 | . | . | . | . | . | .
Cc1ccc(N/C(N)=N/c2nc(C)cc(N3CCCCC3)n2)c(C)c1 | . | . | 34 | . | . | .

Compound activity from PubChem BioAssay.
